# A selection: hits, their analogues and other compounds. The true share with any hit is near 3.8%.
# Kir21 inh – blocks the mouse Kir2.1 inward-rectifier potassium channel; P35561; HEK293-Kir2.1, FluxOR thallium flux fluorescence; hits give low values; B-score at 10 µM; 310,000 tested, 0.85% active; AID 1672;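 active means fluorescence ratio B-score at or below minus 3 SD of library scores, with starting-brightness B-score within 2 SD, cut at about -4.2 in these data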;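 further: channel flux triggered by added potassium and thallium sulfate stimulus; B-score of peak minus minimum fluorescence over baseline after thallium stimulus; more negative B-score means stronger Kir2.1 block with less thallium influx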
# KCNK3 block – human KCNK3 channel inhibition, primary screen; B-score at 10 µM; O14649; CHO-KCNK3 thallium flux, FluxOR fluorescence; hits give low values; 340,000 tested, 0.84% active;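 active means B-score under library mean minus 4 SD, starting fluorescence ratio at most library mean plus 5 SD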;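 further: more negative B-score means stronger inhibition of thallium flux through KCNK3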
# hERG protect – compounds protecting human hERG from proarrhythmic drug block; activation (rescue from dofetilide block), less the hit threshold, % at 10 µM; Q12809; CHO-hERG, FluxOR thallium flux, dofetilide IC70 present; 310,000 tested, 0.51% active;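 active means activation above the mean of controls blocked by dofetilide plus 5 SD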;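 further: thallium influx through hERG after potassium depolarization seen as dye fluorescence rise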
# KCNQ1 inh – human KCNQ1 channel inhibition | P51787 | CHO-K1 KCNQ1, FluxOR thallium flux fluorescence; hits give high values | B-score at 10 µM | 310,000 tested, 1.3% active | AID 2642;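 active means compounds whose thallium flux B-score, printed positive for inhibition, exceeds three library SD while starting fluorescence stays within three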;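 further: channel opened by potassium depolarization with thallium stimulus after 20 min compound exposure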
# KCNK9 inh – inhibitors of human KCNK9 two-pore domain potassium channel; Q9NPC2; HEK293 KCNK9, FluxOR thallium flux fluorescence; hits give low values; B-score at 10 µM; 310,000 tested, 1.2% active;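 active means ratio B-score over 3 SD below the library mean, with starting fluorescence within 5 SD of its mean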;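 further: negative B-score means less thallium flux so channel inhibition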
# Target sequence (Q9NPC2 whole entry, looked up, the tested form may be a part): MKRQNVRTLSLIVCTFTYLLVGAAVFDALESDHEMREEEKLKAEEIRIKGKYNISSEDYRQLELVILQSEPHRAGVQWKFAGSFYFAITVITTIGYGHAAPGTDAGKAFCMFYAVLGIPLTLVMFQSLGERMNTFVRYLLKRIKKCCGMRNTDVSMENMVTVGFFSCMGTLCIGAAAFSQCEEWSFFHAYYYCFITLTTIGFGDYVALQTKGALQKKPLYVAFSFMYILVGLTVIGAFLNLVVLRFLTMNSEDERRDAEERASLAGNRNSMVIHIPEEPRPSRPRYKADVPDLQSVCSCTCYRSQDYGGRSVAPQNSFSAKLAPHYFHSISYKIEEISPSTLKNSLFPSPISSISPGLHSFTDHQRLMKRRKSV
# KCNQ1 pot – potentiates or activates the human KCNQ1 potassium channel; CHO-K1 KCNQ1, thallium flux FluxOR fluorescence; hits give high values; B-score at 10 µM; 310,000 tested, 0.35% active; AID 2648;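 active means fluorescence ratio B-score, a plate-corrected score, at least three library SD, with initial intensity B-score within 5 SD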
#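 Assay system: stable KCNQ1 CHO-K1 line; medium: assay buffer, equal DMSO in all wells; timing: 90 min dye loading and 20 min compound exposure, both at room temperature; technique: kinetic FluxOR thallium fluorescence, 10-s 1-Hz baseline, 110-s post-stimulus read; read-out basis: B score of baseline-normalized fluorescence ratio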
# KCNK9 block conf – human KCNK9 inhibitor confirmation; shares compounds with KCNK9 inh; HEK293 KCNK9 cells, FluxOR thallium flux fluorescence; inhibition, % at 10 µM; 4,900 tested, 43% active; AID 492992;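 active means thallium signal inhibited by more than 5 SD of the compound-free buffer control wells, on both duplicate plates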;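 further: 0% = assay buffer control wells without compound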
# Kir21 sel – tests whether KCNK9 modulators also affect mouse Kir2.1; shares compounds with KCNK9 inh; Kir2.1 cells, FluxOR thallium flux fluorescence; inhibition, % at 10 µM; 4,900 tested, 4% active; AID 492993;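 active means thallium signal drop more than 5 SD beyond the mean of the no-compound control wells, seen in both duplicate plates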;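 further: signal is fluorescence rise after thallium addition divided by baseline fluorescence; plate controls were assay buffer only for no effect and full block by chlorpromazine control for full effect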
# KCNK9 uninduced – second check of KCNK9 modulator effects in non-induced HEK293 cells; shares compounds with KCNK9 inh; FluxOR thallium flux; inhibition, % at 10 µM; 4,900 tested, 40% active; AID 492997;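 active means thallium signal drop beyond 5 SD of the untreated control mean, on both duplicate plates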;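 further: plate controls were buffer only IC0 wells for no effect and SID17386958 at its maximal inhibitory level for full effect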
# Starred values were filed as active, the others as inactive; i = inactive; / = no result given.
SMILES,Kir21 inh,KCNK3 block,hERG protect,KCNQ1 inh,KCNK9 inh,KCNQ1 pot,KCNK9 block conf,Kir21 sel,KCNK9 uninduced
CC(C)Cc1ccc(C(C)C(=O)OCC(=O)c2c[nH]c3ccccc23)cc1 (stereo not drawn),-1.9,i,-4,i,-10*,i,24%*,i,42%*
CC(C)/C=C/C(=O)N1CCCC(N2CCN(c3ccccc3F)CC2)C1 (stereo not drawn),-0.7,i,-6,i,i,i,i,i,i
CC(C)(C)c1ccc(S(=O)(=O)NCC(=O)N2CCN(Cc3ccccc3)CC2)cc1,-0.03,i,-5,i,i,i,/,/,/
N#Cc1nc(COc2ccccc2Cl)oc1N1CCCC1,-0.32,i,-4,i,i,i,/,/,/
CC1(C)Oc2ccc3ccc(=O)oc3c2/C(=C/N)C1=O,-0.7,i,-1,i,i,i,/,/,/
O=C1CC(c2ccccc2)(c2ccccc2)c2ccccc21,/,i,/,/,/,/,/,/,/
NC(=O)c1nccc2ccccc12,/,i,/,/,/,/,/,/,/
O=C(N/C(=C/c1cccc([N+](=O)[O-])c1)C(=O)N1CCCCCC1)c1ccco1,1.5,i,-12,i,i,i,/,/,/
COc1ccc(CCN(C)C(=O)CCNC(=O)c2ccc(Br)cc2)cc1OC,0.12,i,-5,i,i,i,/,/,/
CCCCCC(=O)Nc1nc(C)c(-c2csc(Nc3cc(Cl)ccc3OC)n2)s1,-1.9,i,-9,i,i,i,/,/,/
CC1CCN(c2ccccc2NC(=S)NC(=O)C(C)(C)C)CC1,0.1,i,-8,i,-10*,i,42%*,i,33%*
Cc1ccc(S(=O)(=O)N2CCOC2CNC(=O)C(=O)NCc2ccncc2)cc1 (stereo not drawn),0.03,i,-9,i,i,i,/,/,/
CC(C)C(=O)Nc1ccc(C(=O)c2ccccc2)cc1,0.08,i,-10,i,i,i,/,/,/
Cc1ccc(S(=O)(=O)N2[C@@H](c3ccc(Cl)cc3)C(C(=O)O)=C[C@H]2C(C)(C)C)cc1,/,i,/,/,/,/,/,/,/
Cc1ccc(NC(=O)C(=O)NCc2ccc(/C=C(/C#N)C(=O)NCc3cccnc3)o2)cc1,-0.19,i,-8,i,i,i,/,/,/
COc1cccc(C(=O)Nc2ccc3[nH]ncc3c2)c1,0.02,i,-3,i,i,i,/,/,/
COc1ccc(S(=O)(=O)Nc2cc(C)cc(C)n2)c2ccccc12,-0.41,i,-5,i,i,i,/,/,/
COC(=O)c1c(NC(=O)Cn2nc(C(F)F)cc2C(F)F)sc(C)c1C,-2.9,i,-6,i,i,i,/,/,/
CCOc1ccc(-n2c(O)c(/C=N/NC(=O)C3COc4ccccc4O3)c3ccccc3c2=O)cc1 (stereo not drawn),0.04,i,-12,i,i,i,/,/,/
Nc1nc(-c2cccs2)c(-c2cccs2)s1,-1.5,i,-13,i,-8.8*,i,44%*,i,i
COc1ccc(NC(=O)COc2ccccc2F)cc1S(=O)(=O)N1CCCCC1,1.3,i,-14,i,-9.6*,i,i,i,i
CCOc1ccc(OCCOCCOc2ccccc2Cl)cc1,-0.08,i,-8,i,i,i,i,i,i
Cc1cc(C)nc(NS(=O)(=O)c2ccc(NC(=O)C3(c4ccc([N+](=O)[O-])cc4)CCCC3)cc2)n1,0.68,i,-5,i,i,i,/,/,/
CCCCCCCCCCCCN1[C@@H](CC(=O)O)c2cc(F)ccc2S1(=O)=O,-0.17,i,-4,i,i,i,i,i,i
CCCc1nc2sc3c(c2c(=O)n1NC(=O)c1ccco1)CC(C)(C)OC3,0.17,i,-11,i,i,i,/,/,/
SMILES,Kir21 inh,KCNK3 block,hERG protect,KCNQ1 inh,KCNK9 inh,KCNQ1 pot,KCNK9 block conf,Kir21 sel,KCNK9 uninduced
CCCCc1nc2sc3c(=O)[nH]c(=S)[nH]c3c2c2c1CCC2,/,i,/,/,/,/,/,/,/
Cc1cc(C)c(O)c(-c2n[nH]c3c2C(c2cccc(O)c2)N(Cc2ccco2)C3=O)c1 (stereo not drawn),1.4,i,-9,i,-11*,i,58%*,i,41%*
O=C(c1cc2ccccc2o1)N1CCN(c2ccccn2)CC1,0.07,i,-9,i,i,i,/,/,/
Oc1ccc(Cl)cc1-c1cc(-c2cccc(Br)c2)n[nH]1,-0.02,i,-4,i,i,i,/,/,/
Cc1cccc(-n2nc(C(=O)Nc3ccccc3)n3c(=O)cc(-c4ccccc4)nc23)c1,0.15,i,-11,i,i,i,i,i,i
Cc1cc(OCc2cccc(Cl)c2)c(C)cc1CN1CCOCC1,-1.4,i,-18,i,-14*,i,52%*,i,32%*
COc1ccccc1NC1=C(Cl)C(=O)N(C2CCCCC2)C1=O,-0.42,i,-16,i,-8.5*,i,58%*,i,29%*
Cc1ccc(C(=O)O/N=C/c2c(C(F)(F)F)nn(C)c2Sc2ccc(Cl)cc2)cc1,1.1,i,-7,i,i,i,i,i,i
CC(=O)Oc1ccc2c(=O)c(-c3nc4ccccc4s3)coc2c1,-0.22,i,-10,i,i,i,/,/,/
COc1ccc(/C=N/n2c(N)nc(-c3ccccc3)c2-c2ccccc2)cc1,-1.5,i,-40,i,i,i,i,i,i
CCC(C)(C)n1nnnc1C(c1ccncc1)N1CCC(Cc2ccccc2)CC1 (stereo not drawn),-0.67,i,-3,i,i,i,/,/,/
COc1ccc(NC2CCCN(C(=O)C3(C)CCCCC3)C2)cc1 (stereo not drawn),-0.4,i,-5,i,i,i,i,i,i
CCOc1ccccc1NC(=O)c1ccc(Cl)c(NC(=O)CC(c2ccccc2)c2ccccc2)c1,-0.04,i,-4,i,-9.9*,i,49%*,i,30%*
O=S(=O)(Nc1cccc(-n2cnnn2)c1)c1ccccc1,1.7,i,-10,i,i,i,/,/,/
O=C(CC(Nc1ccccc1Cl)C(=O)OCC(=O)c1cccs1)c1ccccc1 (stereo not drawn),-1.5,i,-10,i,-9.4*,i,42%*,i,28%*
O=[N+]([O-])c1ccc(COc2cccc(CNc3ccc(F)cc3)c2)cc1,-0.03,i,-2,6*,-8.3*,i,41%*,i,i

# Source: PubChem
